ChEMBL document CHEMBL1124831, “Conjugate addition ligands of opioid antagonists. Methacrylate esters and ethers of 6 alpha- and 6 beta-naltrexol” (J Med Chem, 1990)

Legend:
[1] = biological target: T1, Opioid receptors; mu/kappa/delta (Homo sapiens, UniProt P41145+P41143+P35372); assay: Irreversible inhibition of 1 nM DAGO binding against Opioid receptors from protected bovine caudate membrane at 10 nM in presence of NaCl; design: scale not given: the % may be the effect or the level left; settings: Bos taurus, target entry is the homologue from another species
T1 sequence (P35372 whole entry, looked up): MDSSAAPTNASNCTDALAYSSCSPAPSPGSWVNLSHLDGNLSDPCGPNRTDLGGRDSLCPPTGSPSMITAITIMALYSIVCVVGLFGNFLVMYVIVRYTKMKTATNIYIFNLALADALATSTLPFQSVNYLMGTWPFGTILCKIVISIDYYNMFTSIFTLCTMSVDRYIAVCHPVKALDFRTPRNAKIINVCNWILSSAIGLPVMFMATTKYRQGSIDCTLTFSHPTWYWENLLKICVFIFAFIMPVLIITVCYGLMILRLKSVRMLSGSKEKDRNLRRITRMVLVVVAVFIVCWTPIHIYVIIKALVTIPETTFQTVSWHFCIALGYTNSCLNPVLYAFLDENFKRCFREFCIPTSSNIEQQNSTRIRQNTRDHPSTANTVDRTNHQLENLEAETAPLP
T1 sequence (P41143 whole entry, looked up): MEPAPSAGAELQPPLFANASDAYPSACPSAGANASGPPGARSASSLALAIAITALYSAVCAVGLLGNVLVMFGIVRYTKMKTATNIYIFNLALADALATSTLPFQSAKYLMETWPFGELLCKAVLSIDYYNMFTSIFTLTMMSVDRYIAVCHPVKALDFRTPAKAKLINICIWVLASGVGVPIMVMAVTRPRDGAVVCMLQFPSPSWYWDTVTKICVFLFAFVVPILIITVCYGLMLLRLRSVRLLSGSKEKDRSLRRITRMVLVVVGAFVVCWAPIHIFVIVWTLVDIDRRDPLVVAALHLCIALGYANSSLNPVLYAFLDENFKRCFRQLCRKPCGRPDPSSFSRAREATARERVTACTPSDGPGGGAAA
T1 sequence (P41145 whole entry, looked up): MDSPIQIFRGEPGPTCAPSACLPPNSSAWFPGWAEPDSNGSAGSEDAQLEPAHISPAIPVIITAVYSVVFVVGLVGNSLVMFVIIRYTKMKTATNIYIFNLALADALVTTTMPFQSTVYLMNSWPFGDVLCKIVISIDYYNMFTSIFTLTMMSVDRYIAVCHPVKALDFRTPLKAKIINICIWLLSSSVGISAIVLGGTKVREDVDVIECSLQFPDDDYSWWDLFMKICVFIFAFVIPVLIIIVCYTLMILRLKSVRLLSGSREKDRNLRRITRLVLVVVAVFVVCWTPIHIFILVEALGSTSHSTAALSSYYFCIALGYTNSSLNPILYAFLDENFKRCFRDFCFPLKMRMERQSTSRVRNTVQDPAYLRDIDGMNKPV

[2] = biological target: T1, Opioid receptors; mu/kappa/delta; assay: In vitro binding affinity against Opioid receptors from bovine caudate nucleus determined in presence of [3H]- bremazocine (0.5 nM); type: protein assay, Bos taurus; settings: target entry is the homologue from another species
Summary of the method: (§1)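 Crude bovine striatal membranes were stored at -70 °C. Competitor was tested at five concentrations, with nonspecific binding defined by 10 μM naloxone. Incubation was 45 min at 25 °C in 50 mM Tris-HCl or potassium phosphate, pH 7.4, with 1 mM EDTA. Read-out was GF/B filtration and scintillation counting. IC50 is from duplicates or triplicates.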

[3] = biological target: T1, Opioid receptors; mu/kappa/delta; settings: Bos taurus; at 20 nM
[4] = biological target: T1, Opioid receptors; mu/kappa/delta; assay: Irreversible inhibition of 1 nM DAGO binding against Opioid receptors from unwashed bovine caudate membrane at 10 nM in presence of NaCl; design: scale not given: the % may be the effect or the level left; settings: Bos taurus, target entry is the homologue from another species
Mus musculus = species: Mus musculus; assay: Antagonist activity against morphine was determined […] in mice using tail flick assay; type: functional
Summary of the method: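 Mouse tail-flick test against morphine given sc, run by the Committee on Problems of Drug Dependence. The antagonist dose giving 50% blockade (AD50, mg/kg) is reported with 95% confidence limits.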

Mu-type opioid receptor = Mu-type opioid receptor (Bos taurus, UniProt P79350); assay: In vitro binding affinity against Opioid receptor mu 1 from bovine caudate nucleus determined in presence of [3H]DAGO (1 nM)
Chain of Mu-type opioid receptor (P79350 whole entry): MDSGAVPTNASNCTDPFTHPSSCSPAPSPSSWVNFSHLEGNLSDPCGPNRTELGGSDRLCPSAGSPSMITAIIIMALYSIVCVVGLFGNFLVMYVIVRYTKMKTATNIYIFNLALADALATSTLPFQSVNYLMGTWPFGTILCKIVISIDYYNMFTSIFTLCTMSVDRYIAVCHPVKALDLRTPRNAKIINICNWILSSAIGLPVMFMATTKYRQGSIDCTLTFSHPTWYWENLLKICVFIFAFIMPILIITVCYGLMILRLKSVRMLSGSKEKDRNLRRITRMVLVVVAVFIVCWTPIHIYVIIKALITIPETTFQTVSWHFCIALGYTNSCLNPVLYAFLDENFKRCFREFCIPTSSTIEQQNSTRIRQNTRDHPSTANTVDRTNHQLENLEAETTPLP
Summary of the method: as §1, with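 “°C. […]” for “°C.”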

[5] = biological target: T1, Opioid receptors; mu/kappa/delta; settings: Bos taurus; at 20 nM; remark: listed apart in the source
[6] = biological target: T1, Opioid receptors; mu/kappa/delta; settings: Bos taurus; at 100 nM
[7] = biological target: T1, Opioid receptors; mu/kappa/delta; settings: Bos taurus; at 100 nM; remark: listed apart in the source
[8] = biological target: T1, Opioid receptors; mu/kappa/delta; settings: Bos taurus; at 100 nM; remark: listed apart in the source
[9] = biological target: T1, Opioid receptors; mu/kappa/delta; settings: Bos taurus; at 100 nM; remark: listed apart in the source
[10] = biological target: T1, Opioid receptors; mu/kappa/delta; settings: Bos taurus; at 100 nM; remark: listed apart in the source
[11] = biological target: T1, Opioid receptors; mu/kappa/delta; settings: Bos taurus; at 20 nM; remark: listed apart in the source

Compound | Control [1] | IC50 [2] | Control [3] | Control [4] | AD50 (Mus musculus) | IC50 (Mu-type opioid receptor) | Control [5] | Control [6] | Control [7] | Control [8] | Control [9] | Control [10] | Control [11]
C=C(CO[C@@H]1CC[C@@]2(O)[C@H]3Cc4ccc(O)c5c4[C@@]2(CCN3CC2CC2)[C@H]1O5)C(=O)OC | 95% | 12 nM | 59% | 20% | 0.02 mg/kg | 1.5 nM | 35% | – | – | – | – | – | –
C=C(C)C(=O)O[C@H]1CC[C@@]2(O)[C@H]3Cc4ccc(O)c5c4[C@@]2(CCN3CC2CC2)[C@H]1O5 | – | 20 nM | – | – | 0.02 mg/kg | 6.8 nM | – | 22% | 100% | – | – | – | –
C=C1CC2(CCC3(O)[C@H]4Cc5ccc(O)c6c5[C@@]3(CCN4CC3CC3)C2O6)OC1=O (some centres undefined) | – | 6 nM | – | – | – | 1.8 nM | – | – | – | 85% | 50% | 16% | –
C=C(C)C(=O)OC1CCC2(O)C3Cc4ccc(O)c5c4[C@@]2(CCN3CC2CC2)C1O5 (some centres undefined) | – | 5 nM | – | – | 0.02 mg/kg | 1 nM | – | 39% | 100% | – | – | – | –
C=C(COC1CCC2(O)C3Cc4ccc(O)c5c4[C@@]2(CCN3CC2CC2)C1O5)C(=O)OC (some centres undefined) | – | 2.4 nM | 79% | – | 0.07 mg/kg | 0.18 nM | 17% | – | – | – | – | – | 96%
O=C1CC[C@@]2(O)[C@H]3Cc4ccc(O)c5c4[C@@]2(CCN3CC2CC2)[C@H]1O5 [NALTREXONE] | – | – | – | – | 0.007 mg/kg | – | – | – | – | – | – | – | –
